According to ChEMBL document CHEMBL1132157 (J Med Chem, 1999):

How the values were obtained:
[1] = Ratio of IC50 for human 5-HT1B to human 5-HT1D receptors
[2] = biological target: T1, 5-hydroxytryptamine receptor 1D (Homo sapiens, UniProt P28221); assay: Maximum stimulation of [35S]GTP-gamma-S, binding in CHO cells expressing human 5-HT-1d relative to 5-HT; assay type: functional, cell-based
Procedure, shortened: (§1)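 Membranes from thawed CHO cells with human 5-HT1D, prepared in ice-cold 20 mM Hepes/EDTA at pH 7.4, spun at 40000g. Assay buffer: 100 mM NaCl, 10 mM MgCl2, 0.1% ascorbate, 10 μM pargyline. GDP 100 μM plus drug, 20 min at 30 °C, then ice 15 min. Then 100 pM [35S]GTPγS, 30 min at 30 °C, filtration. Emax is taken as % of maximal 5-HT response; duplicates, 2–5 occasions.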

[3] = biological target: 5-hydroxytryptamine receptor 1B (Homo sapiens, UniProt P28222); assay: Displacement of [3H]5-HT binding to cloned 5-hydroxytryptamine 1B receptor stably expressed in CHO cells; assay type: cell-based
Chain of 5-hydroxytryptamine receptor 1B (P28222 whole entry): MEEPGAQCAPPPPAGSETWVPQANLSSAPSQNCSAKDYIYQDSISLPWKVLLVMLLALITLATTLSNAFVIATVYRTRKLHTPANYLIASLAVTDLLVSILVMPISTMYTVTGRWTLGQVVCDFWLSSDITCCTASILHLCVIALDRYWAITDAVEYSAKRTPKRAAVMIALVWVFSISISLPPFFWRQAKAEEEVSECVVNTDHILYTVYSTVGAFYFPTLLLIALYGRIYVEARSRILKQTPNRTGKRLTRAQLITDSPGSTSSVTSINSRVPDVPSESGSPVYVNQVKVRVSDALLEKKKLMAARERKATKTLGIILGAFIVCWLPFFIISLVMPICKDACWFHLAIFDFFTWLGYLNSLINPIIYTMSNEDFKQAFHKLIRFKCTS
Procedure, shortened: (§2)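 Membranes from thawed CHO cells with human 5-HT1B or 5-HT1D, washed in 50 mM Tris-HCl pH 7.7, preincubated 10 min at 37 °C to remove endogenous 5-HT. Buffer holds 0.1% ascorbate, 10 μM pargyline and 4 mM CaCl2. Uses 2.0 nM [3H]5-HT, 30 min at 37 °C; 10 μM 5-HT defines nonspecific binding. Filtration; IC50 by nonlinear regression; duplicates, 2–5 occasions.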

[4] = biological target: T1, 5-hydroxytryptamine receptor 1D; assay: Displacement of [3H]5-HT binding to cloned human 5-hydroxytryptamine 1D receptor stably expressed in CHO cells; assay type: cell-based; procedure, shortened: as §2
[5] = biological target: T1, 5-hydroxytryptamine receptor 1D; assay: Agonist-induced [35S]- GTPgammaS binding in CHO cells stably transfected with 5-hydroxytryptamine 1D receptor; assay type: cell-based; procedure, shortened: as §1

T1 sequence (P28221 whole entry): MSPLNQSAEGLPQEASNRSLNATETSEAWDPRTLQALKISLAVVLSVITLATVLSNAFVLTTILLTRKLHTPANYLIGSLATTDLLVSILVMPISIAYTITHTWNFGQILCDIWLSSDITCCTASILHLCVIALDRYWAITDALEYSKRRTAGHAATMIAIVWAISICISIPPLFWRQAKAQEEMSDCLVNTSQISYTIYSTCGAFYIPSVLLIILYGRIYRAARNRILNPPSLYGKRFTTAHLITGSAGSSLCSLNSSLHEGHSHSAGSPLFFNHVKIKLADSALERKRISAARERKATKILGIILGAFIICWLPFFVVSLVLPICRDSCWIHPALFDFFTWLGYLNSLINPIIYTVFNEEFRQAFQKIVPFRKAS

Row | Selectivity [1] | Efficacy [2] | IC50 [3] | IC50 [4] | EC50 [5] | SMILES
1 | 98 | 77% | 400 nM | 4.1 nM | 7.4 nM | OC[C@H](NC1CCN(CCCc2c[nH]c3ccc(-n4cncn4)cc23)CC1)c1ccccc1
2 | 23 | 78% | 25 nM | 1.1 nM | 1.3 nM | c1ccc2c(c1)CCC2NCC1CCN(CCCc2c[nH]c3ccc(-n4cnnc4)cc23)CC1 (stereo not drawn)
3 | 13 |  | 79 nM | 5.9 nM |  | OC[C@H](NCC1CCN(CCCc2c[nH]c3ccc(-n4cnnc4)cc23)CC1)c1ccccc1
4 | 14 |  | 85 nM | 6 nM |  | CN(CC1CCN(CCCc2c[nH]c3ccc(-n4cnnc4)cc23)CC1)[C@@H](CO)c1ccccc1
5 | 31 | 68% | 280 nM | 8.9 nM | 25 nM | c1ccc2c(c1)CCC2NC1CCN(CCCc2c[nH]c3ccc(-n4cnnc4)cc23)CC1 (stereo not drawn)
6 | 7.8 |  | 140 nM | 18 nM |  | CN(C(=O)Nc1ccccc1)C1CCN(CCCc2c[nH]c3ccc(-n4cnnc4)cc23)CC1
7 | 8.7 |  | 13 nM | 1.5 nM |  | CN(C)C[C@H](NC1CCN(CCCc2c[nH]c3ccc(-n4cnnc4)cc23)CC1)c1ccccc1
8 | 16 |  | 320 nM | 20 nM |  | C=CCN(C)C1CCN(CCCc2c[nH]c3ccc(-n4cnnc4)cc23)CC1
9 | 240 | 89% | 1200 nM | 5 nM | 8.9 nM | COC[C@H](NC1CCN(CCCc2c[nH]c3ccc(Cn4cncn4)cc23)CC1)c1ccc(F)cc1
10 | 73 | 83% | 460 nM | 6.3 nM | 6 nM | O=C1N[C@@H](Cc2ccc3[nH]cc(CCCN4CCC(N[C@@H](CO)c5ccccc5)CC4)c3c2)CO1
11 | 23 | 69% | 420 nM | 18 nM | 18 nM | C[C@@H](NC1CCN(CCCc2c[nH]c3ccc(-n4cncn4)cc23)CC1)c1ccccc1
12 | 16 | 99% | 9.3 nM | 0.6 nM | 3 nM | CC(=O)Nc1ccc([C@H](C)NCC2CCN(CCCc3c[nH]c4ccc(-n5cnnc5)cc34)CC2)cc1
13 | 20 | 81% | 150 nM | 7.6 nM | 30 nM | C[C@H](O)[C@H](NC1CCN(CCCc2c[nH]c3ccc(-n4cnnc4)cc23)CC1)c1ccccc1
14 | 5.4 |  | 76 nM | 14 nM |  | c1ccc(CNC2CCN(CCCc3c[nH]c4ccc(-n5cnnc5)cc34)CC2)nc1
15 | 14 |  | 170 nM | 12 nM |  | CC(=O)Nc1ccc(CCNC2CCN(CCCc3c[nH]c4ccc(-n5cnnc5)cc34)CC2)cc1
16 | 9.6 |  | 89 nM | 9.3 nM |  | CN(Cc1ccco1)C1CCN(CCCc2c[nH]c3ccc(-n4cnnc4)cc23)CC1
17 | 2.1 |  | 8.9 nM | 4.2 nM |  | CC(=O)Nc1ccc(CNCC2CCN(CCCc3c[nH]c4ccc(-n5cnnc5)cc34)CC2)cc1
18 | 12 |  | 260 nM | 22 nM |  | CN(CC1CC1)C1CCN(CCCc2c[nH]c3ccc(-n4cnnc4)cc23)CC1
19 | 5.9 |  | 8.9 nM | 1.5 nM |  | CC(=O)Nc1ccc([C@@H](C)NCC2CCN(CCCc3c[nH]c4ccc(-n5cnnc5)cc34)CC2)cc1
20 | 13 |  | 58 nM | 4.4 nM |  | C[C@H](NCC1CCN(CCCc2c[nH]c3ccc(-n4cnnc4)cc23)CC1)c1ccccc1
21 | 4 |  | 140 nM | 35 nM |  | c1cncc(CNC2CCN(CCCc3c[nH]c4ccc(-n5cnnc5)cc34)CC2)c1

Row | Selectivity [1] | Efficacy [2] | IC50 [3] | IC50 [4] | EC50 [5] | SMILES
22 | 12 |  | 66 nM | 5.7 nM |  | CC(=O)Nc1ccc(CCN(C)C2CCN(CCCc3c[nH]c4ccc(-n5cnnc5)cc34)CC2)cc1
23 | > 37 |  | > 10000 nM | 270 nM |  | O=C(c1ccc(F)cc1)C1CCN(CCn2c(=O)[nH]c3ccccc3c2=O)CC1 [KETANSERIN]
24 | 9.2 |  | 24 nM | 2.6 nM |  | CC(C)=CCCN(C)C1CCN(CCCc2c[nH]c3ccc(-n4cnnc4)cc23)CC1
25 | 7.8 |  | 140 nM | 18 nM |  | CN(Cc1ccc(S(C)(=O)=O)cc1)C1CCN(CCCc2c[nH]c3ccc(-n4cnnc4)cc23)CC1
26 | 30 | 93% | 27 nM | 0.9 nM |  | CN(Cc1ccccc1)CC1CCN(CCCc2c[nH]c3ccc(-n4cnnc4)cc23)CC1
27 | 67 |  |  |  |  | CN(Cc1ccccc1)C1CCN(CCCc2c[nH]c3ccc(-n4cnnc4)cc23)CC1
28 | 11 |  | 18 nM | 1.6 nM |  | CN(CC1CCN(CCCc2c[nH]c3ccc(-n4cnnc4)cc23)CC1)S(=O)(=O)c1ccccc1
29 | 5.3 |  | 63 nM | 12 nM |  | NC1CCN(CCCc2c[nH]c3ccc(-n4cnnc4)cc23)CC1
30 | 10 |  | 14 nM | 1.4 nM |  | C[C@@H](NCC1CCN(CCCc2c[nH]c3ccc(-n4cnnc4)cc23)CC1)c1ccccc1
31 | 85 | 95% |  |  | 1.7 nM | OC[C@H](NC1CCN(CCCc2c[nH]c3ccc(-n4cnnc4)cc23)CC1)c1ccccc1
32 | 6 |  | 260 nM | 43 nM |  | CNS(=O)(=O)Cc1ccc2[nH]cc(CCCN3CCC(N[C@H](C)c4ccccc4)CC3)c2c1
33 | 5.3 |  | 100 nM | 19 nM |  | CC(=O)Nc1ccc(CN(C)C2CCN(CCCc3c[nH]c4ccc(-n5cnnc5)cc34)CC2)cc1
34 | 1.9 |  | 3.3 nM | 1.7 nM |  | c1ccc(NCC2CCN(CCCc3c[nH]c4ccc(-n5cnnc5)cc34)CC2)nc1
35 | 8.1 |  | 66 nM | 8.1 nM |  | CN(Cc1ccc(S(C)(=O)=O)cc1)CC1CCN(CCCc2c[nH]c3ccc(-n4cnnc4)cc23)CC1
36 | 1.1 |  | 6.2 nM | 5.9 nM |  | CN(CC1CCN(CCCc2c[nH]c3ccc(-n4cnnc4)cc23)CC1)C(=O)Nc1ccccc1
37 | 64 |  | 89 nM | 1.4 nM |  | COC[C@H](NC1CCN(CCCc2c[nH]c3ccc(-n4cnnc4)cc23)CC1)c1ccc(F)cc1
38 | 8.1 |  | 300 nM | 37 nM |  | O[C@H]1Cc2ccccc2C1NC1CCN(CCCc2c[nH]c3ccc(-n4cnnc4)cc23)CC1 (stereo partly drawn)
39 | 6.7 |  | 10 nM | 1.5 nM |  | CN(C1CCN(CCCc2c[nH]c3ccc(-n4cnnc4)cc23)CC1)S(=O)(=O)c1ccccc1
40 | 2.4 |  | 40 nM | 17 nM |  | CC(=O)Nc1ccc(C(=O)N(C)CC2CCN(CCCc3c[nH]c4ccc(-n5cnnc5)cc34)CC2)cc1
41 | 10 |  | 34 nM | 3.4 nM |  | OC[C@@H](NCC1CCN(CCCc2c[nH]c3ccc(-n4cnnc4)cc23)CC1)c1ccccc1
42 | 88 | 90% |  | 0.4 nM | 13 nM | C[C@@H](NC1CCN(CCCc2c[nH]c3ccc(-n4cnnc4)cc23)CC1)c1ccccc1

Row | SMILES | Selectivity [1] | Efficacy [2] | IC50 [3] | IC50 [4] | EC50 [5]
43 | c1cc2[nH]cc(CCN3CCCC3)c2cc1-n1cnnc1 | 9 |  |  |  | 
